A selection: hits, their analogues and other compounds. The true share with any hit is near 4.9%.
APP 5'UTR act: APP 5'UTR luciferase reporter activation. activation, % at 2 µM. 1% of 190,000 active. SH-SY5Y APP 5'UTR luciferase reporter, luminescence; zero percent = DMSO vehicle wells;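 active means activation above a set limit, based on mean plus 3 SD of controls, cut at about 140% in these data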
STAT1 blocker: STAT1 signaling inhibition. NIH 3T3 STAT1-luciferase reporter, IFN-gamma, luminescence. inhibition, % at 5.5 µM. 0.35% of 200,000 active. AID 920;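 active means inhibition above a set limit, the mean inhibition across all tested compounds plus 3 SD, cut at about 34% in these data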;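 further: 0% = IFN-gamma with DMSO and 100% = IFN-gamma with 300 µM nifuroxazide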
STAT3 act: increases IL-6 driven STAT3 reporter signal; U3A cells, IL-6 STAT3-luciferase reporter, luminescence; 100% = signal with IL-6 EC80 alone; activation (% of control), % at 5.6 µM; 0.91% of 190,000 active; AID 871;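 active means activation above the screen-wide mean of compound activation plus 3 SD, cut at about 130% in these data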;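 further: 0% = background luminescence of wells with medium and substrate only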
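Test system: human U3A cells carrying STAT3-luciferase construct; control set: IL-6-only wells as 100% reference; timing: compound pre-incubation 1 h before IL-6, then 6 h stimulation at 37 °C; also added: IL-6 stimulus at 33 ng/mL final; evaluation: % activation versus median of IL-6-stimulated wells; detection: reporter luminescence signal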
NF-kB expr up: NF-kB expression increase, human neuronal cells; 1.6% of 190,000 active; NF-kB reporter expression; stronger effect = higher value; fold change at 12.5 µM; in the data active means fold change above about 3.3
STAT1 act: increases IFN-gamma driven STAT1 reporter signal | NIH 3T3 STAT1-luciferase reporter, luminescence; 100% = IFN-gamma alone, no compound | activation (% of control), % at 5.5 µM | 2.6% of 200,000 active;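 active means activation above the screen-wide mean activation plus 3 SD, cut at about 130% in these data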;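 further: raw ratio to IFN-gamma control signal so 100% means no change and 0% no light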
STAT3 inh-1: STAT3 signaling inhibition | U3A cells, IL-6 STAT3-luciferase reporter, luminescence; host cell line lacks STAT1 | inhibition, % at 5.5 µM | 0.89% of 190,000 active | AID 862;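 active means inhibition above the mean inhibition across all screened compounds plus 3 SD, cut at about 44% in these data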;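 further: 0% = DMSO only wells and 100% = 100 µM nifuroxazide control wells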
STAT3 inh-2: confirmation of STAT3 signaling inhibitors; 45% of 1,200 active; shares compounds with STAT3 inh-1; inhibition, % at 5.7 µM; U3A cells, IL-6 STAT3 luciferase reporter, luminescence; cell line lacks STAT1;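 active means inhibition above the hit cutoff computed for the primary STAT3 screen, cut at about 44% in these data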;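 further: 0% = IL-6 plus DMSO and 100% = IL-6 plus nifuroxazide control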
NFkB inh 2: inhibits NF-kappaB, counter-screen to STAT3 inhibitors. 36% of 1,200 active. HEK293T NF-kB luciferase reporter, TNF-alpha induced. shares compounds with STAT3 inh-1. inhibition, % at 5.7 µM. AID 1308;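 active means inhibition above the mean of solvent-only control wells plus 3 SD, cutoff set per campaign, cut at about 13% in these data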;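 further: 0% = TNF-alpha with DMSO and 100% = TNF-alpha with MG high control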
STAT1 inh 2: inhibits STAT1, counter-screen to STAT3 inhibitors. shares compounds with STAT3 inh-1. NIH 3T3 STAT1-luciferase reporter, IFN-gamma induced, luminescence. inhibition, % at 5.7 µM. 27% of 1,200 active;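 active means inhibition above the mean plus 3 SD of solvent-only control wells, limit set per screening run, cut at about 16% in these data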;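 further: 0% = DMSO with IFN-gamma and 100% = nifuroxazide control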
* = called active by the depositor; . = no result shown.

SMILES	APP 5'UTR act	STAT1 blocker	STAT3 act	NF-kB expr up	STAT1 act	STAT3 inh-1	STAT3 inh-2	NFkB inh 2	STAT1 inh 2
O=C(Nc1cccc(Cl)c1)Nc1ccc(Br)cc1F	64	-13	83	1	112	20	.	.	.
CN(C)c1ccc(-c2nc3ccccc3n2C)cc1	97	29	35	2.1	74	77*	25	6	-66
CCOc1ccc(C(=O)Nc2cc(C)on2)cc1	109	-4	66	3.6*	104	46*	2	-23	-52
c1csc(CNc2ccc3c(c2)OCCO3)c1	0	16	28	1.2	86	86*	-93	-7	-80
CCc1ccc(NC(=O)c2ccc(C3SCC(=O)N3CCc3ccccc3)cc2)cc1 (configuration not stated)	-11	-3	65	0.79	102	46*	48*	15*	-2
CC(C)(CO)CNC(=O)CCc1nnc(CCCc2ccccc2)o1	9	-6	108	1.6	106	-3	.	.	.
CNS(=O)(=O)c1ccc(NCC2COc3ccccc3O2)c([N+](=O)[O-])c1 (configuration not stated)	8	-13	98	0.86	111	5	.	.	.
COc1cccc(NC(=O)COC(=O)c2nc3nccc(C)n3n2)c1	8	1	100	1.4	99	5	.	.	.
CS(=O)(=O)N(CC(=O)NCc1ccco1)c1ccc(OCc2ccccc2)cc1	15	-9	112	1.1	106	-13	.	.	.
COc1ccc(/C=N/NC(=O)c2cc(C(C)(C)C)[nH]n2)cc1COc1ccc(F)cc1F	3	8	77	.	91	30	.	.	.
C[C@H]1O[C@@H](O[C@H]2[C@@H](O)C[C@H](O[C@H]3[C@@H](O)C[C@H](O[C@H]4CC[C@@]5(C)[C@H](CC[C@@H]6[C@@H]5C[C@@H](O)[C@]5(C)[C@@H](C7=CC(=O)OC7)CC[C@]65O)C4)O[C@@H]3C)O[C@@H]2C)C[C@H](O)[C@@H]1O	-94	-29	25	0.75	126	87*	82*	-7	-16
Cc1nn(-c2ccccc2)c(C)c1C(=O)OCC(=O)c1c(N)n(CC(C)C)c(=O)n(C)c1=O	16	11	67	0.35	91	44*	66*	14*	14
CN(CCCC(=O)Nc1ccncc1)S(=O)(=O)c1ccc(Cl)cc1	0	13	62	0.77	88	47*	39	0	21*
CN(C)/C=C/C(=O)c1cnc(-c2ccc(Cl)cc2)s1	115	-36	68	3.9*	133*	43*	13	-33	-66
COc1ccc(S(=O)(=O)N2Cc3ccccc3CC2C(=O)Nc2ccc3c(c2)OCO3)cc1 (configuration not stated)	21	-7	110	1.2	106	-8	.	.	.
CC(C)NC(=O)C1(c2ccccc2)CC1(Cl)Cl (configuration not stated)	-8	-4	105	1.2	104	-2	.	.	.
Cc1ccc(-n2c(-c3ccccc3)c[n+]3c2CCC3)cc1	1	26	51	0.69	76	62*	50*	2	23*
CCOC(=O)N1CCC(Nc2ncnc3c2cnn3-c2ccc(C)cc2C)CC1	-18	16	51	0.73	86	64*	49*	14*	14
O=C(COc1ccc(Cl)cc1)Nc1ncc([N+](=O)[O-])s1	116	31	63	2.1	70	48*	8	-9	-42
O=Cc1cc2ccccc2nc1SCc1ccc(Cl)c(Cl)c1	-8	1	120	3.2	99	-17	.	.	.
O=c1cc(-c2ccccc2Cl)oc2cc(O)cc(O)c12	23	-2	96	1.2	102	2	.	.	.
COC(=O)c1ccc(OC(=O)CCc2cc(OC)c(OC)c(OC)c2)cc1	-34	-6	106	0.95	106	-7	.	.	.
CC(Oc1ccc(Cl)cc1Cl)C(=O)Nc1ccc2oc(-c3ccncc3)nc2c1 (configuration not stated)	25	-7	60	1.1	107	50*	50*	0	-10

Assay outcomes from PubChem.
